Assay results from ChEMBL document CHEMBL2150887, “Design, Prins-cyclization reaction promoting diastereoselective synthesis of 10 new tetrahydropyran derivatives and in vivo antinociceptive evaluations” (Eur J Med Chem, 2012).
The source made the active and inactive calls. The calls are words filed in the database; no cut-off is given here.

Experiments:
Mus musculus [1] = test: Toxicity in Swiss albino mouse assessed as hyperactivity up to 2000 mg/kg, po measured from 5 hrs post-dose to 14 days relative to untreated-control; assay type: organism-based; design: dose 2000 mg/kg, route oral; conditions: in vivo
Summary of the method: (§1)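 Acute toxicity followed WHO and OECD guidelines. Male Albino-Swiss mice received single oral doses increasing up to 2000 mg/kg. Behaviour (disorientation, hyperactivity, piloerection, hyperventilation) was observed from 5 h after dosing and then daily until day 14. LD50 was estimated by nonlinear regression of % deaths against dose.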

Mus musculus [2] = test: Neurotoxicity in Swiss albino mouse assessed as alteration in motor activity at 30 mg/kg, po administered 60 mins prior to testing measured for 5 mins by open field test relative to untreated-control; assay type: toxicity, organism-based; design: dose 30 mg/kg, route oral; conditions: in vivo
Summary of the method: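 Male Albino-Swiss mice, n = 6, received 30 mg/kg p.o. or vehicle. Sixty minutes after dosing, each mouse was placed alone in a chamber whose floor was divided into 50 squares of 5 × 5 cm. Squares crossed were counted over 5 min.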

Mus musculus [3] = test: Toxicity in Swiss albino mouse assessed as hyperventilation up to 2000 mg/kg, po measured from 5 hrs post-dose to 14 days relative to untreated-control; assay type: organism-based; design: dose 2000 mg/kg, route oral; conditions: in vivo; summary of the method: as §1
Mus musculus [4] = test: Toxicity in Swiss albino mouse assessed as piloerection up to 2000 mg/kg, po measured from 5 hrs post-dose to 14 days relative to untreated-control; assay type: organism-based; design: dose 2000 mg/kg, route oral; conditions: in vivo; summary of the method: as §1
Mus musculus [5] = test: Antinociceptive activity in Swiss albino mouse assessed as increase in tail-flick latency at 30 mg/kg, po measured up to 120 mins relative to untreated-control; assay type: functional, organism-based; design: dose 30 mg/kg
Summary of the method: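 Male Albino-Swiss mice (20-24 g), n = 6 per group, given 30 mg/kg p.o. as a suspension in 5% ethyl acetate vehicle (5 mL/kg). Tail-flick latency was measured every 20 min: two pre-dose readings were averaged as baseline, then six post-dose readings. Results are expressed as % increase over baseline and as AUC from 20-120 min. ANOVA with Bonferroni test, P < 0.05.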

Mus musculus [6] = test: Antinociceptive activity in Swiss albino mouse assessed as inhibition of acetic-acid induced abdominal writhing at 30 mg/kg, po administered prior to acetic-acid challenge measured after 30 mins relative to untreated-control; assay type: functional; conditions: Abdomen, 0.5 h
Summary of the method: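 Male Albino-Swiss mice (20-24 g), n = 6, were pretreated orally at 30 mg/kg in 5% ethyl acetate vehicle (5 mL/kg). Writhing was induced with 1.2% (v/v) acetic acid i.p. Writhes (abdominal contraction, body stretching, hind-limb extension) were counted for 30 min starting immediately after injection and compared with the control group. ANOVA/Bonferroni, P < 0.05.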

Mus musculus [7] = test: Toxicity in Swiss albino mouse assessed as disorientation up to 2000 mg/kg, po measured from 5 hrs post-dose to 14 days relative to untreated-control; assay type: organism-based; design: dose 2000 mg/kg, route oral; conditions: in vivo; summary of the method: as §1
[8] = Toxicity in po dosed Swiss albino mouse; assay type: organism-based; conditions: in vivo
Summary of the method: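 Acute oral toxicity per WHO and OECD guidelines. Male Albino-Swiss mice (20–24 g), 6 per group, held at 20 ± 2 °C on a 12 h light/dark cycle. Given single oral doses rising to 2000 mg/kg, as a suspension in 5% ethyl acetate at 5 mL/kg. Behaviour watched from 5 h after dosing, then daily to day 14. LD50 from nonlinear regression of percent deaths against dose.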

Mus musculus [9] = test: Neurotoxicity in Swiss albino mouse assessed as alteration in motor activity at 30 mg/kg, po administered 60 mins prior to testing measured for 5 mins by rotarod test relative to untreated-control; assay type: toxicity, organism-based; design: dose 30 mg/kg, route oral; conditions: in vivo
Summary of the method: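 Mice were trained twice the day before to stay 5 min on a rotarod turning at 10 rev/min. Twenty-four hours later they received 30 mg/kg p.o. or vehicle. Sixty minutes after dosing they were placed on the roller for 5 min, and the number of falls was recorded as the neurological deficit.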

Mus musculus [10] = test: Antinociceptive activity in mouse assessed as inhibition of acetic-acid induced abdominal writhing at 50 mg/kg administered 60 mins prior to acetic-acid challenge; assay type: functional; conditions: Abdomen

SMILES: O=C(O)[C@H]1C[C@@H](Cl)C[C@@H](c2cccc3ccccc23)O1 (relative stereo)
- Activity (Mus musculus [1]): Non-toxic
- Activity (Mus musculus [2]): Non-toxic
- Activity (Mus musculus [3]): Non-toxic
- Activity (Mus musculus [4]): Non-toxic
- Activity (Mus musculus [5]): inactive
- inhibition in vivo at 30 mg/kg (Mus musculus [6]): 54.4%
- Activity (Mus musculus [7]): Non-toxic
- LD50 [8]: > 2000 mg/kg
- Activity (Mus musculus [9]): Non-toxic

SMILES: O=C(O)[C@H]1CCC[C@@H](c2cccc3ccccc23)O1 (relative stereo)
- Activity (Mus musculus [1]): Non-toxic
- Activity (Mus musculus [2]): Non-toxic
- Activity (Mus musculus [3]): Non-toxic
- Activity (Mus musculus [4]): Non-toxic
- Activity (Mus musculus [5]): Active
- inhibition in vivo at 30 mg/kg (Mus musculus [6]): 49%
- Activity (Mus musculus [7]): Non-toxic
- LD50 [8]: > 2000 mg/kg
- Activity (Mus musculus [9]): Non-toxic

SMILES: CC(C)C(=O)OC[C@H]1C[C@@H](Cl)C[C@@H](c2cccc3ccccc23)O1 (relative stereo)
- Activity (Mus musculus [1]): Non-toxic
- Activity (Mus musculus [2]): Non-toxic
- Activity (Mus musculus [3]): Non-toxic
- Activity (Mus musculus [4]): Non-toxic
- Activity (Mus musculus [5]): Active
- inhibition in vivo at 30 mg/kg (Mus musculus [6]): 38.4%
- Activity (Mus musculus [7]): Non-toxic
- LD50 [8]: > 2000 mg/kg
- Activity (Mus musculus [9]): Non-toxic

SMILES: CC(C)C(=O)OC[C@H]1C[C@@H](Cl)C[C@@H](c2ccc3ccccc3c2)O1 (relative stereo)
- Activity (Mus musculus [1]): Non-toxic
- Activity (Mus musculus [2]): Non-toxic
- Activity (Mus musculus [3]): Non-toxic
- Activity (Mus musculus [4]): Non-toxic
- Activity (Mus musculus [5]): Active
- inhibition in vivo at 30 mg/kg (Mus musculus [6]): 44.4%
- Activity (Mus musculus [7]): Non-toxic
- LD50 [8]: > 2000 mg/kg
- Activity (Mus musculus [9]): Non-toxic

SMILES: OC[C@H]1C[C@@H](Cl)C[C@@H](c2ccc3ccccc3c2)O1 (relative stereo)
- Activity (Mus musculus [1]): Non-toxic
- Activity (Mus musculus [2]): Non-toxic
- Activity (Mus musculus [3]): Non-toxic
- Activity (Mus musculus [4]): Non-toxic
- Activity (Mus musculus [5]): Active
- inhibition in vivo at 30 mg/kg (Mus musculus [6]): 46.6%
- Activity (Mus musculus [7]): Non-toxic
- LD50 [8]: > 2000 mg/kg
- Activity (Mus musculus [9]): Non-toxic

SMILES: OC[C@H]1CCC[C@@H](c2ccc3ccccc3c2)O1 (relative stereo)
- Activity (Mus musculus [1]): Non-toxic
- Activity (Mus musculus [2]): Non-toxic
- Activity (Mus musculus [3]): Non-toxic
- Activity (Mus musculus [4]): Non-toxic
- Activity (Mus musculus [5]): Active
- inhibition in vivo at 30 mg/kg (Mus musculus [6]): 55.7%
- Activity (Mus musculus [7]): Non-toxic
- LD50 [8]: > 2000 mg/kg
- Activity (Mus musculus [9]): Non-toxic

SMILES: CC[C@@H]1CCC[C@H](C(=O)O)O1 (racemic)
- Activity (Mus musculus [1]): Non-toxic
- Activity (Mus musculus [2]): Non-toxic
- Activity (Mus musculus [3]): Non-toxic
- inhibition in vivo at 50 mg/kg (Mus musculus [10]): 15%
- Activity (Mus musculus [4]): Non-toxic
- Activity (Mus musculus [5]): Active
- inhibition in vivo at 30 mg/kg (Mus musculus [6]): 14.1%
- Activity (Mus musculus [7]): Non-toxic
- LD50 [8]: > 2000 mg/kg
- Activity (Mus musculus [9]): Non-toxic

SMILES: O=C(O)[C@H]1CCC[C@@H](c2ccc3ccccc3c2)O1
- Activity (Mus musculus [1]): Non-toxic
- Activity (Mus musculus [2]): Non-toxic
- Activity (Mus musculus [3]): Non-toxic
- Activity (Mus musculus [4]): Non-toxic
- Activity (Mus musculus [5]): Active
- inhibition in vivo at 30 mg/kg (Mus musculus [6]): 43.1%
- Activity (Mus musculus [7]): Non-toxic
- LD50 [8]: > 2000 mg/kg
- Activity (Mus musculus [9]): Non-toxic

SMILES: O=C(O)[C@H]1C[C@@H](Cl)C[C@@H](c2ccc3ccccc3c2)O1 (relative stereo)
- Activity (Mus musculus [1]): Non-toxic
- Activity (Mus musculus [2]): Non-toxic
- Activity (Mus musculus [3]): Non-toxic
- Activity (Mus musculus [4]): Non-toxic
- Activity (Mus musculus [5]): Active
- inhibition in vivo at 30 mg/kg (Mus musculus [6]): 28.1%
- Activity (Mus musculus [7]): Non-toxic
- LD50 [8]: > 2000 mg/kg
- Activity (Mus musculus [9]): Non-toxic

SMILES: OC[C@H]1C[C@@H](Cl)C[C@@H](c2cccc3ccccc23)O1 (relative stereo)
- Activity (Mus musculus [1]): Non-toxic
- Activity (Mus musculus [2]): Non-toxic
- Activity (Mus musculus [3]): Non-toxic
- Activity (Mus musculus [4]): Non-toxic
- Activity (Mus musculus [5]): Active
- inhibition in vivo at 30 mg/kg (Mus musculus [6]): 87.5%
- Activity (Mus musculus [7]): Non-toxic
- LD50 [8]: > 2000 mg/kg
- Activity (Mus musculus [9]): Non-toxic

SMILES: OC[C@H]1CCC[C@@H](c2cccc3ccccc23)O1 (relative stereo)
- Activity (Mus musculus [1]): Non-toxic
- Activity (Mus musculus [2]): Non-toxic
- Activity (Mus musculus [3]): Non-toxic
- Activity (Mus musculus [4]): Non-toxic
- Activity (Mus musculus [5]): Active
- inhibition in vivo at 30 mg/kg (Mus musculus [6]): 39.2%
- Activity (Mus musculus [7]): Non-toxic
- LD50 [8]: > 2000 mg/kg
- Activity (Mus musculus [9]): Non-toxic
